In the library only some 2.4% were active in any assay of this set; here they are far more common.
T cruzi repl: inhibitors of intracellular T. cruzi growth, primary screen, luminescence, NIH3T3 host cells; inhibition, % (concentration not given with the values); AID 1885, 2009; hit rate 1.4% among 300,000; T. cruzi beta-gal in NIH3T3, 90 h;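 active = mean inhibition across valid replicates above about 55%, limit read from the data; inconclusive = mean below that limit but half or more replicates reach it; inactive = mean below it, under half of replicates reach it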;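 note: signal also drops with host cell toxicity which is not excluded here; 0% = plate median of DMSO wells and 100% = zero luminescence signal; higher percent means less beta-gal luminescence so fewer parasites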
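Incubation – ≥90 h infection period, 3 h prior cell attachment · System – NIH/3T3 fibroblasts plus reporter T. cruzi · Doses – compound pinned at 50 nL/well, DMSO · Read-out basis – percent inhibition of parasite-derived β-gal signal · Signal – luminescent β-galactosidase signal after 60 min lysis · Also added – 5000 T. cruzi trypomastigotes/well · Medium – Low-serum DMEM with 2% FBS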
PP5 inh: PP5 phosphatase inhibitors, primary screen, biochemical, fluorescence; purified PP5c, OMFP substrate fluorescence; inhibition, % at 6.7 µM; hit rate 0.18% among 320,000; AID 1987, 2009;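 active = inhibition above the campaign's mean inhibition across all tested compounds plus 3 SD, cut at about 9.5% in these data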;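 note: 0% = DMSO only and 100% = 100 µM cantharidin control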
Target sequence (P53041 whole entry, looked up): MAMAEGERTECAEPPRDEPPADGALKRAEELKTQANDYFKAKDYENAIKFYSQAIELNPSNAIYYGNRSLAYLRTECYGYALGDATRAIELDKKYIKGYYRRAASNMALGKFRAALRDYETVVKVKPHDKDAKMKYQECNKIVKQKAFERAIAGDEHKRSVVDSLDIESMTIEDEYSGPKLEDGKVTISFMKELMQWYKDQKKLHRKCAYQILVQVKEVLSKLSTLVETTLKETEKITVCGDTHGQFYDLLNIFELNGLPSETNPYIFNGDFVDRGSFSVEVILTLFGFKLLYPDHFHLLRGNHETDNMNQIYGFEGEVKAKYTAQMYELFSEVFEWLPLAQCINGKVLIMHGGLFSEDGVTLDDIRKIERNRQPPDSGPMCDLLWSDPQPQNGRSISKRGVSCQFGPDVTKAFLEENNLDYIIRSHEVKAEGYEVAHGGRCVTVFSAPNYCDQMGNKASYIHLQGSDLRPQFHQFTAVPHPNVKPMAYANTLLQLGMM
GASC-1 inh: inhibitors of GASC-1 histone demethylase, primary screen, biochemical, fluorescence, DELFIA europium; Lysine-specific demethylase 4C (Homo sapiens), Q9H3R0; GST-JMJD2C(1-420) H3K9me3 demethylation; inhibition, % at 2.35 µM; hit rate 0.069% among 330,000; AID 2099, 2009;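 active = more than half of a compound's replicate wells show inhibition beyond 50%, single wells judged on their own value; inconclusive = some, but no more than half, of replicates pass 50% inhibition; inactive = no replicate passes 50% inhibition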;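 note: signal counts dimethyl H3K9 product captured on neutravidin plate; 0% = median of DMSO wells and 100% = 0.3 times that DMSO median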
Fh CTSL1 inh: Fasciola hepatica cathepsin L1 inhibitors, primary screen, counter-screen for PFM18AAP inhibitor project, biochemical, QFRET, fluorogenic peptide substrate; recombinant F. hepatica cathepsin L1, Z-Leu-Arg-MCA fluorescence; inhibition, % at 5.96 µM; hit rate 0.49% among 300,000;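 active = inhibition above the mean of all tested compounds plus 3 SD, set per screening campaign, cut at about 17% in these data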;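 note: 0% = plate median of test compound wells and 100% = 1 µM Z-Phe-Ala-diazomethylketone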
Cardio protect: cardioprotection against H2O2-induced cell death, primary screen, uHTS, H9c2 cells, ATPLite luminescence; H9c2 cardiomyocytes, H2O2 injury protection, 2 h; protection from H2O2 cell death, % at 20 µM; hit rate 0.63% among 360,000; AID 588492, 2011;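 active = compounds giving at least 50% protection of heart cells from peroxide-induced death in the single-dose screen, raw or plate-pattern-corrected value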;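 note: 0% = DMSO wells with peroxide and 100% = DMSO wells without peroxide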
p-CIP stab down: p/CIP-EGFP fusion destabilizers, primary screen, fluorescence, F442A cells; Q05BA5; 16 h; decrease of EGFP signal, % at 10 µM; hit rate 0.01% among 290,000; AID 1984, 2009;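 active = EGFP signal decrease of at least 30% at 10 µM or well 3 SD below plate mean, unless failing retest; inactive = the rest, including hits failing retest or dose response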
Numbers without * were called inactive; ? = inconclusive; . = no result given.

SMILES | T cruzi repl | PP5 inh | GASC-1 inh | Fh CTSL1 inh | Cardio protect | p-CIP stab down
CCOC(=O)c1c(-c2ccccc2)oc2ccc(OCC)cc12 | 20 | 3 | -21 | -2 | -11 | -17
Cc1nc2scc(-c3ccccc3)c2c(=O)n1N=C1C=CC(=O)C=C1 | 67* | . | -7 | . | . | -26
O=C(NCCC(=O)N(CCc1ccccc1)Cc1ccccc1)c1ccc(Br)cc1 | 19 | 0 | -5 | 5 | -5 | .
CCn1c(=N)n(CC(=O)C23CC4CC(CC(C4)C2)C3)c2ccccc21 | 58* | 3 | 1 | 0 | -28 | -7
O=C(NCc1ccc2c(c1)OCO2)c1n[nH]c(=O)c2ccccc12 | -4 | 2 | -13 | -2 | 68* | 4
Cc1ccc2nsnc2c1S(=O)(=O)N(Cc1ccco1)Cc1cc2cccc(C)c2[nH]c1=O | 4 | 1 | 10 | 6 | 73* | -3
COc1ccc(CCNc2ccc(C(CC(N)=O)NC(=O)c3cc(OC)ccc3OC)cc2[N+](=O)[O-])cc1 (configuration not stated) | 8 | 2 | -23 | 2 | 3 | -8
CCN1C(=O)[C@H]2[C@@H](c3ccc(-c4ccc(C(C)=O)cc4)cc3)N[C@@](C)(C(=O)OC)[C@H]2C1=O | . | . | . | . | 52* | .
CCOc1ccccc1NC(=O)CCC(=O)Nc1ccccc1OCC | -5 | 2 | 23 | -2 | 6 | 10
Cc1ccc(NC(=O)CNC(=O)c2ccco2)c(Cl)c1 | -9 | 2 | -1 | -2 | 1 | -8
OCCC1CN(Cc2cccn2-c2ccccn2)CCN1C1CCCCC1 (configuration not stated) | -3 | 0 | 29 | 74* | -1 | -6
CCOC(=O)CC1(NC(=O)c2cc(COc3cccc(OC)c3)on2)CCCCC1 | 2 | 5 | 2 | -1 | -13 | -1
C/C(=C\C=C\c1ccccc1)C(=O)c1c(C)cc(C)[nH]c1=O | 16 | 0 | -3 | 22* | 2 | -14
O=C(CCl)N(c1ccccc1)c1ccccc1 | -8 | . | 4 | . | -20 | -6
CCOc1cccc(Nc2cc3n(c(=O)n2)CCc2cc(OC)c(OC)cc2-3)c1 | -4 | 1 | 6 | 5 | 60* | -18
COc1cccc(-c2cnc3c(NC=O)cc(-c4cccc(NC(C)=O)c4)cn23)c1 | . | . | . | . | 64* | .
CN1CCN(CCCOc2ccc(-c3ccccc3)cc2)CC1 | 56* | 3 | 2 | -1 | 0 | 4
Cc1ccc(N=C2N=C(N)c3ccccc32)c(C)c1 | 9 | -1 | -5 | 1 | 1 | 1
Clc1ccc(Nc2nc(-c3ccncc3)cs2)cc1 | 57* | 1 | 12 | 2 | -18 | .
Cc1cccc(OCCn2ccnc2)c1 | 0 | -1 | 5 | 1 | 4 | 2
CCCCNC(=O)c1cn(CC)c2ccc(S(=O)(=O)N3CCCC3)cc2c1=O | 6 | 0 | -11 | 1 | 4 | 9
COc1ccc(S(=O)(=O)Nc2ccccc2C(=O)N2CCOCC2)cc1Br | 4 | . | 11 | . | -7 | -9
Cc1cc(C)cc(-n2c3ccc(NC(=S)NC4CCCCC4)cc3c(=O)n2C)c1 | . | . | . | . | -13 | .
CN(N=O)c1ccc(CC2CCc3ccccc32)cc1 (configuration not stated) | . | . | . | . | 1 | .
CN(C(=O)COc1cccc(C#N)c1)C1CCS(=O)(=O)C1 (configuration not stated) | . | 1 | 2 | . | 8 | .
SMILES | T cruzi repl | PP5 inh | GASC-1 inh | Fh CTSL1 inh | Cardio protect | p-CIP stab down
Cc1ccc(/C=N/NC(=O)C2CC(=O)N(c3ccccc3)C2)s1 (configuration not stated) | 1 | 0 | 4 | 3 | 4 | -2
c1ccc(CCn2c(SCc3ccccc3)nnc2-c2ccncc2)cc1 | 32 | -1 | 9 | 1 | 3 | -18
COC(=O)c1ccc(OC)c(CN2CCCN(Cc3cc(C)ccc3C)S2(=O)=O)c1 | 69* | -1 | 8 | -4 | -5 | 0
CCCNC(=O)C(Cc1ccc(I)cc1)NC(=O)C1CC1 (configuration not stated) | . | -1 | 0 | . | 8 | .
CCC(C)(C)n1nnnc1C(c1cccnc1)N1CCC(Cc2ccccc2)CC1 (configuration not stated) | 64* | 0 | -6 | -3 | -4 | -9
O=C(/C=C/c1ccncc1)c1cc(Cl)ccc1O | 66* | 1 | 30 | 2 | -1 | -8
COc1ccc(CN2CCC(n3nccc3NC(=O)C3CCCC3)CC2)cc1 | 31 | 1 | 4 | 1 | 4 | -10
Cc1cc(C)n2nc(-c3ccsc3-n3c(C)ccc3C)cc2n1 | 55* | 3 | 19 | 0 | 3 | -21
Cc1nc2ccc(NC(=O)COc3ccccc3[N+](=O)[O-])cc2s1 | -2 | 0 | -23 | -5 | 14 | -8
CC(C)C(C(=O)Nc1ccccc1)N1C(=O)c2ccccc2C1=O (configuration not stated) | -6 | 5 | -13 | 6 | 0 | -11
COc1cccc2cc(-c3cc(=O)oc4ccc(OCC(C)=O)cc34)oc12 | 19 | 2 | 3 | 8 | 63* | -11
CCOc1ccccc1N(C)C(=O)c1cc2c(=O)n(CC)c3ccccc3c2s1 | 62* | 3 | 4 | 4 | 7 | 0
Cc1ccc(C)c(COC(=O)CCN=C2NS(=O)(=O)c3ccccc32)c1 | 0 | 1 | -1 | 1 | -4 | .
CC(=O)Nc1sc(C)c(C)c1C(=O)OCC(=O)NCc1ccc(F)cc1 | . | -3 | 0 | . | -5 | .
COc1cc(/C=N/NC(=S)Nc2cccc(Cl)c2C)ccc1OCC(=O)N1CC(C)OC(C)C1 (configuration not stated) | 5 | 4 | -1 | -1 | 55* | -10
CC1CCCCC1NC(=O)CSc1nnnn1C (configuration not stated) | . | . | . | . | 3 | .
O=C(NC(O)C(=O)c1ccccc1)c1ccc(F)cc1 (configuration not stated) | -7 | 2 | 4 | 18* | 10 | -7
CCOC(=O)CNC(=O)Cc1ccc(Cl)cc1 | -7 | -2 | -4 | -2 | 3 | 0
CCOc1cc(N2CCOCC2)c(OCC)cc1NC(=O)COC(=O)c1cccc2ccccc12 | 11 | 3 | 3 | 30* | -9 | -4
Cc1cccc(C(=O)NCC(=O)NCC2COc3ccccc3O2)c1 (configuration not stated) | 6 | -1 | 2 | 1 | 4 | .
CN1CCN(c2ccc(S(=O)(=O)N3CCCCC3)cc2NC(=O)CSCc2ccccc2)CC1 | 67* | 1 | -6 | -9 | -1 | -5
CCCCNC(=O)CCc1c(C)nc2c(c(C)nn2-c2ccccc2)c1C | 55* | . | 0 | . | 1 | -6
CC(C)(CCc1ccccn1)C(=O)CCCc1ccccn1 | . | . | . | . | 2 | .
